Tested on: Leukotriene B4 receptor (Cavia porcellus)
Assay: Compound tested for binding affinity against Leukotriene B4 receptor using radioligand binding assay from guinea pig spleen membranes at a concentration of 300 nM.
Details: Membrane

| I [%] | Structure (SMILES) |
| --- | --- |
| 37 | COC(=O)c1cc(CC(=O)N(C)CCc2ccccc2)ccc1-c1ccccc1 |

Target: T1, Leukotriene B4 receptor 1 (Homo sapiens, UniProt Q15722)
Assay: (§1) Compound tested for binding affinity against Leukotriene B4 receptor using radioligand binding assay from Human PMN cells
Type: cell-based
Details: not given
Procedure, shortened: (§2)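 Human PMNs from acid-citrate-dextrose blood, used within 2 h, isolated by dextran sedimentation and Histopaque 1077 with hypotonic erythrocyte lysis. Cells were resuspended in Hanks/5 mM HEPES pH 7.4/1% ovalbumin. Compound in DMSO, 0.5 nM [3H]LTB4 and 3 × 10^6 PMN/mL were incubated 20 min at 4 °C, then GF/B filtered and scintillation counted. Nonspecific binding was defined with 1 µM LTB4. Read-out was % inhibition or IC50.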

T1 sequence (Q15722 whole entry): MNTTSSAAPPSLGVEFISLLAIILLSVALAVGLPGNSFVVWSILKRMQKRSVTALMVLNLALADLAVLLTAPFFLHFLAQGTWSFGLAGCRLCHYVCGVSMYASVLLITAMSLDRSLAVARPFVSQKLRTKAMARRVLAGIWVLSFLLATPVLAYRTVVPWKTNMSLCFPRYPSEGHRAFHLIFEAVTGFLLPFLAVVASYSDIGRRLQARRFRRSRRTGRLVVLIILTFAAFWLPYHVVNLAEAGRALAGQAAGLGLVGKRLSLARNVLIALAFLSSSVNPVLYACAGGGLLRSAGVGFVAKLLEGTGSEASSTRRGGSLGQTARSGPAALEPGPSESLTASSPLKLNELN

| IC50 [nM] | Structure (SMILES) |
| --- | --- |
| 200 | CN(CCc1ccccc1)C(=O)Cc1ccc(-c2ccccc2)c(/C=C/C(=O)O)c1 |

Target: T1, Leukotriene B4 receptor 1
Assay: as §1
Type: cell-based
Details: not given
Procedure, shortened: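 Cells were resuspended in Hanks/5 mM HEPES pH 7.4/1% ovalbumin. Compound in DMSO, 0.5 nM [3H]LTB4 and 3 × 10^6 PMN/mL were incubated 20 min at 4 °C, then GF/B filtered and scintillation counted. Nonspecific binding was defined with 1 µM LTB4. Read-out was % inhibition or IC50.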

| IC50 [nM] | Structure (SMILES) |
| --- | --- |
| 900 | CN(CCc1ccccc1)C(=O)Cc1ccc(OCc2ccccc2)cc1 |

Target: T1, Leukotriene B4 receptor 1
Assay: Compound tested for binding affinity against Leukotriene B4 receptor using radioligand binding assay from Human PMN cells at a concentration of 300 nM.
Type: cell-based
Details: not given
Procedure, shortened: as §2

| Structure (SMILES) | I [%] |
| --- | --- |
| COC(=O)c1cc(CC(=O)N(C)CCc2ccccc2)ccc1-c1ccccc1 | 0 |
| CN(CCc1ccccc1)C(=O)Cc1ccc(-c2ccccc2)c(CO)c1 | 18 |
| CN(CCc1ccccc1)C(=O)Cc1ccc(OCc2ccccc2)c(/C=C/C(=O)O)c1 | 27 |

Now from value to compound:

| I [%] | Structure (SMILES) |
| --- | --- |
| 29 | C/C(=C\C(=O)O)c1cc(CC(=O)N(C)CCc2ccccc2)cc(OCc2ccccc2)c1 |
| 16 | CN(CCc1ccccc1)C(=O)Cc1cc(CC(=O)O)cc(OC/C=C/c2ccccc2)c1 |
| 28 | CN(CCc1ccccc1)C(=O)Cc1cc(OCc2ccccc2)ccc1C(=O)O |

Target: Leukotriene B4 receptor (Cavia porcellus)
Assay: Binding affinity for Leukotriene B4 receptor of guinea pig spleen membranes
Details: not given

| Structure (SMILES) | IC50 [nM] |
| --- | --- |
| CN(CCc1ccccc1)C(=O)Cc1ccc(OCc2ccccc2)c(/C=C/C(=O)O)c1 | 2.27 |
| CN(CCc1ccccc1)C(=O)Cc1ccc(-c2ccccc2)c(/C=C/C(=O)O)c1 | 44.6 |
| CN(CCc1ccccc1)C(=O)Cc1ccc(-c2ccccc2)c(C(=O)O)c1 | 27 |
| C/C(=C\c1cc(CC(=O)N(C)CCc2ccccc2)ccc1-c1ccccc1)C(=O)O | 65 |

Now from value to compound:

| IC50 [nM] | Structure (SMILES) |
| --- | --- |
| 53.3 | CN(CCc1ccccc1)C(=O)Cc1cc(OCC(=O)O)cc(OCc2ccccc2)c1 |
| 225 | CN(CCc1ccccc1)C(=O)Cc1cccc(OCc2ccccc2)c1 |
| 143 | C/C(=C\C(=O)O)c1cc(CC(=O)N(C)CCc2ccccc2)cc(OCc2ccccc2)c1 |
| 1200 | CN(CCc1ccccc1)C(=O)Cc1cc(CC(=O)O)cc(OC/C=C/c2ccccc2)c1 |
| 250 | CN(CCc1ccccc1)C(=O)Cc1cc(OCc2ccccc2)ccc1C(=O)O |
| 65.6 | CN(CCc1ccccc1)C(=O)Cc1ccc(OCc2ccccc2)cc1 |
| 200 | CN(CCc1ccccc1)C(=O)Cc1cc(CC(=O)O)cc(OCc2ccccc2)c1 |
